Data taken from article PMC5650512 (Cell chemical biology, 2017).

Legend:
MCF-7 cells [1] = test: OCR and ECAR, XF Extracellular Flux Analyzer, MCF-7; type: cell-based
AMPKα (p-Thr172) [2] = test: AMPKα Thr172 phosphorylation western blot, MCF-7; type: cell-based
[3] = tested on: cytochrome P450 reductase (CPR); test: Rate of reduction of cytochrome c by CPR; type: biochemical
Procedure, shortened: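 Run in a quartz cuvette with 1 mL 0.3 M potassium phosphate, pH 8.3, containing cytochrome c (62 μM) and NADPH (50 μM). Reaction started by adding CPR (final 0.2 mg/mL). Absorbance at 550 followed in real time.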

CYP2J2 = biological target: T1, CYP2J2 (Homo sapiens, UniProt P51589); test: CYP2J2 AA epoxygenase activity; type: biochemical; conditions: data not shown
T1 sequence (P51589 1-502): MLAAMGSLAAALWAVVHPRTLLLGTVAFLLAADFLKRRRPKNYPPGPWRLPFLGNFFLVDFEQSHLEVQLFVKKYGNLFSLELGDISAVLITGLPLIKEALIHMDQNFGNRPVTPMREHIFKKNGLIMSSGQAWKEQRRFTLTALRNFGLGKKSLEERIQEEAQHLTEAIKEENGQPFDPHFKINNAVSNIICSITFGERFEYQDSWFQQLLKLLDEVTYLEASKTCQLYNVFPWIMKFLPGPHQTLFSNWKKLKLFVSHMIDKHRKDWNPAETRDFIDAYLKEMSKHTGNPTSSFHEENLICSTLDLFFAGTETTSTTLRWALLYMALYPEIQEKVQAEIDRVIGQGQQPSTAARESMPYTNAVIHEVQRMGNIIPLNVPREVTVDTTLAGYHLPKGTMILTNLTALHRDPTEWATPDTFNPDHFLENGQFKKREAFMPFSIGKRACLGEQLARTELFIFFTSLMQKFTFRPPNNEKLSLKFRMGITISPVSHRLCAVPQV

MCF-7 cell line = test: MCF-7 cell proliferation; type: cell-based; conditions: for Abrogation of biguanide growth inhibition by (±)-14,15-EET: (±)-14,15-EET 1 µM, MTT at 24 hours
MCF-7 cells [4] = test: Cellular ATP by luminescent assay; type: cell-based; conditions: 6 hours, 10% serum
Procedure, shortened: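 Cells seeded in 96-well plates and exposed to vehicle or test compound. Lysis solution added with 5 min orbital shaking, then luciferase/luminescent substrate; 10 min in the dark before reading luminescence. ATP was quantified against a standard curve of known ATP concentrations.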

MCF-7 cells [5] = test: Cellular EET levels by LC-ESI/MRM/MS; type: cell-based; conditions: 5 mM, 6 hours; P<0.05 for each regioisomer
MDA-MB-231 cells = test: Mitochondrial membrane potential ΔΨm; type: cell-based
MCF-7 cells [6] = test: Mitochondrial membrane potential ΔΨm; type: cell-based
Procedure, shortened: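 JC-1 arm: MCF-7 cells exposed to test compound (20 µM, 4 h), with or without pre-treatment with (±)-14,15-EET (1 µM). Red/green ratio quantified as mean ± S.D. (n=4). TMRE arm: 20,000 cells/well grown overnight, TMRE 500 nM for 30 min at 37 °C, two washes in PBS/0.2% BSA, read Ex 530/Em 590 nm. FCCP (10 µM, 30 min) background subtracted.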

AMPKα (p-Thr172) [7] = test: AMPKα phosphorylation western blot, MDA-MB-231; type: cell-based; conditions: 1 µM; 24 hours
[8] = tested on: MCF-7 mammary fat pad xenograft; test: MCF-7 orthotopic mammary fat pad xenograft
[9] = tested on: STAT3-Tyr705, p70 S6 Kinase-Thr389, mTOR-Ser2448, ERK1/2 phosphorylation; test: Western blot time course of signaling proteins, MCF-7; type: cell-based; conditions: 20 µM
[10] = tested on: mTOR, PKC-ζ/λ, AMPKα in MCF-7 tumors; test: Signaling proteins in MCF-7 xenograft tumors; type: in vivo, mice
[11] = Plasma concentration after ip dosing; type: in vivo, mice; conditions: female, athymic nude (Foxn1nu/Foxn1nu), mouse, 4 mg/kg/day
[12] = tested on: MDA-MB-435/LCC6 cell line; test: MDA-MB-435/LCC6 cell growth; type: cell-based; conditions: data not shown
MDA-MB-231 cell line = test: MDA-MB-231 cell growth; type: cell-based
CYP3A4 = CYP3A4 (Homo sapiens, UniProt P08684); test: Microsomal CYP3A4-mediated EET biosynthesis; type: biochemical; conditions: IC50, inhibition of CYP3A4-mediated synthesis of (±)-14,15-EET, 30 minutes exposure
Sequence of CYP3A4 (P08684 whole entry): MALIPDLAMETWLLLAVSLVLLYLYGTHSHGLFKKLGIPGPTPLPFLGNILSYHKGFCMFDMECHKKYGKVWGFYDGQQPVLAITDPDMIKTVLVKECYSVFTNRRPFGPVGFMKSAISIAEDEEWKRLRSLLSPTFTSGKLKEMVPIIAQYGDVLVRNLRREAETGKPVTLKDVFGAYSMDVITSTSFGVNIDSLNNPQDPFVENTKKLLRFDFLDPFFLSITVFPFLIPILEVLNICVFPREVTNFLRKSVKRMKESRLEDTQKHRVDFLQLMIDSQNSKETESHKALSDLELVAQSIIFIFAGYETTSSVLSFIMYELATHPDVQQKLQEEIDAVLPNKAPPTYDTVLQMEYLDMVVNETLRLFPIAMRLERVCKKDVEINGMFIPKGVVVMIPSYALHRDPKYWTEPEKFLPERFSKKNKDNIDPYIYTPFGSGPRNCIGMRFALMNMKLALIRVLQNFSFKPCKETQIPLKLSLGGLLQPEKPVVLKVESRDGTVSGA

[13] = tested on: AMPKα in MDA-MB-231 tumors; test: Signaling proteins in MDA-MB-231 xenograft tumors; parameters: species or system mice; conditions: in vivo
T47D cell line = test: T47D cell growth; type: cell-based
[14] = metformin 2.5 or 5 mM, over 5 hours

SMILES: CCCCCC1OC1CCCCCCC/C=C\CCCC(=O)O (racemic) [(±)-14,15-EEZE]
- Effect on ECAR (MCF-7 cells [1]; 1.0 µM): suppressed
- Effect on OCR (MCF-7 cells [1]; 1.0 µM): suppressed
- Effect on AMPKα activation (AMPKα (p-Thr172) [2]; associated with OCR suppression): early activation

SMILES: CN(C)C(=N)N=C(N)N [metformin]
- Inhibition of transfer of electrons from CPR (rate of reduction of cytochrome c) [3]: does not inhibit
- Inhibition of AA epoxygenase activity of CYP2J2 (CYP2J2; 0.75, […] or 3 mM): not inhibited
- Effect on ECAR (MCF-7 cells [1]; [14]): transient ECAR spike, followed by suppression of ECAR
- Effect on OCR (MCF-7 cells [1]; [14]): marginal suppression of OCR
- Abrogation of biguanide growth inhibition by (±)-14,15-EET (MCF-7 cell line): abrogated most of the growth inhibition
- Effect on cellular ATP (MCF-7 cells [4]; metformin, normalized to cell number): no effect
- Intracellular EET levels (MCF-7 cells [5]): reduced

SMILES: CCCCCC1OC1C/C=C\C/C=C\C/C=C\CCCC(=O)O (racemic) [(±)-14,15-EET, (±)-14,15-(5Z,8Z,11Z)-EET, reference compound]
- Rescue of HBB-reduced ΔΨm by pre-treatment (MDA-MB-231 cells; exogenous (±)-14,15-EET, HBB 20 µM): partly rescued
- Effect on ΔΨm alone (JC-1) (MCF-7 cells [6]; 1 µM, relative to control): increased mitochondrial cross membrane potential
- Rescue of HBB-reduced ΔΨm by pre-treatment (MCF-7 cells [6]; (±)-14,15-EET 1 µM, HBB 20 µM): partly rescued
- Effect on AMPK phosphorylation (AMPKα (p-Thr172) [7]): no effect
- Effect on pAMPKα (Thr172) phosphorylation (AMPKα (p-Thr172) [2]; 1 µM, 6 and 24 hours): suppression of pAMPKα phosphorylation

SMILES: [H]/N=C(/N)N/C(=N/[H])NCCc1ccccc1 [phenformin]
- Abrogation of biguanide growth inhibition by (±)-14,15-EET (MCF-7 cell line): part of the inhibition

SMILES: CCCCCCNC(=N)NC(=N)NCc1ccccc1 [HBB, N1-hexyl-N5-benzyl-biguanide]
- Tumor size vs. vehicle ([8]; 4 mg/kg/day, Gompertzian fitting P=0.0354): smaller than the vehicle-treated from day 8 onward
- Hepatic or cardiac toxicities by post-mortem histopathology ([8]; 6 mg/kg ip 4 days per week): no HBB-related hepatic or cardiac toxicities
- Tumor size ([8]; 6 mg/kg ip 4 days per week (24 mg/kg/week), P=0.039): reduced tumor size
- Tumor weights at the end point relative to vehicle ([8]; 6 mg/kg ip 4 days per week, P=0.034): half
- Minimal effective dose (MED) ([8]; ip daily beginning the day after tumor cell implantation): 4 mg/kg
- Effect on mTOR, S6 kinase and ERK ([9]; by 24 hours, presence or absence of serum): Significant inhibition
- Effect on p70 S6 kinase ([9]; independent of serum starvation): rapid and transient activation of p70 S6 kinase at 30 minutes
- Effect on Stat3 phosphorylation ([9]; presence of serum): inhibited Stat3 phosphorylation
- Intratumoral PKC-ζ/λ phospho-threonine 410/403 (RPPA) ([10]; HBB 4 mg/kg/day vs. PBS, P=0.000119): reduction of PKC-ζ/λ phospho-threonine 410/403
- Intratumoral mTOR (RPPA) ([10]; HBB 4 mg/kg/day vs. PBS, P=4.06×10^−6): reduction of mTOR
- AMPKα activation in tumors ([10]; in vivo): failed to activate AMPKα
- concentration at 1 h [11]: 530 nM
- Abrogation of HBB growth inhibition by EETs [12]: failed to counteract HBB inhibition
- Effect on ΔΨm (JC-1) (MDA-MB-231 cells; 20 µM for 4 hours): rapid reduction of ΔΨm
- Abrogation of HBB growth inhibition by EETs (MDA-MB-231 cell line): failed to counteract HBB inhibition
- Rescue from HBB inhibition by N-acetyl-cysteine (NAC) (MDA-MB-231 cell line): rescued by the antioxidant N-acetyl-cysteine (NAC)
- IC50 (CYP3A4): 9.5 µM
- Effect on ΔΨm (JC-1) (MCF-7 cells [6]; 20 µM for 4 hours): rapid reduction of ΔΨm
- Effect on ΔΨm (TMRE, non-quenching conditions) (MCF-7 cells [6]; TMRE 500 nM): inhibit ΔΨm in a dose dependent fashion
- AMPKα activation in tumors [13]: did activate AMPKα
- Inhibition of AA epoxygenase activity of CYP2J2 (CYP2J2; microsomal): did not inhibit
- Potency of OCR inhibition compared to metformin (MCF-7 cells [1]): > 250 fold
- Effect on ECAR (MCF-7 cells [1]; HBB 20 and 40 µM): transient spike of ECAR, followed by inhibition without recovery
- Effect on OCR (MCF-7 cells [1]; HBB 20 and 40 µM): rapid, dose-dependent reduction of OCR within 15 minutes
- Abrogation of HBB growth inhibition by EET analog C22 (MCF-7 cell line): partially abrogated HBB inhibition
- Abrogation of biguanide growth inhibition by (±)-14,15-EET (MCF-7 cell line): part of the inhibition
- Reduction of ATP (MCF-7 cells [4]; HBB): 30%
- Effect on pAMPKα (AMPKα (p-Thr172) [2]; 20 µM): activated pAMPKα within 30 minutes
- Abrogation of HBB growth inhibition by (±)-14,15-EET (T47D cell line): abrogated most of the HBB inhibition

SMILES: NC(=O)c1ncn([C@@H]2O[C@H](CO)[C@@H](O)[C@H]2O)c1N [AICAR]
- Effect on ECAR (MCF-7 cells [1]; AICAR 100 µM): increased
- Effect on OCR (MCF-7 cells [1]; AICAR 100 µM): increased

SMILES: CCCCNC(=N)NC(=N)N [buformin]
- Abrogation of biguanide growth inhibition by (±)-14,15-EET (MCF-7 cell line): part of the inhibition
